ChEMBL document CHEMBL1145502, “Roxithromycin favorably modifies the initial phase of resistance against infection with macrolide-resistant Streptococcus pneumoniae in a murine pneumonia model” (Antimicrob Agents Chemother, 2007)
In brackets after ≈: the same amount, converted by molar mass. Activity calls are given as the source filed them. The rule behind the calls is not given here.

Assays:
[1] = tested on: Streptococcus pneumoniae; test: Reduction of pneumolysin production in Streptococcus pneumoniae NMU112 lysates at 5 ug/mL after 12 hrs by Western blot relative to control; type: functional, organism-based
In short: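 NMU112 at 5 × 10⁷ CFU/ml in THY cultured with macrolide at 37°C for 12 h, then whole-cell sonicated lysates run on SDS-PAGE and immunoblotted for pneumolysin. Band densitometry as mean % of drug-free culture; two cultures per dose per experiment, three experiments.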

[2] = tested on: Streptococcus pneumoniae; test: Antimicrobial activity against drug-resistant Streptococcus pneumoniae NMU112 infected CBA/J mouse assessed as median survival time at 10 mg/kg, po relative to control; type: functional
In short: (§1)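 Male CBA/J mice, 3-4 weeks old, 28-30 g. Macrolide given by oral gavage in saline for 3 days; RXM, ERY and CLR twice daily at 12-h intervals, AZM once daily. Saline controls. 24 h after the last dose, mice were infected intratracheally with 5 × 10⁴ CFU NMU112 (erm(B)/mef(A)). Kaplan-Meier survival and median survival time, log rank test; 10 mice per group per experiment.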

[3] = tested on: Streptococcus pneumoniae; test: Antimicrobial activity against Streptococcus pneumoniae NMU112; type: functional
In short: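 Broth microdilution MIC per NCCLS in Mueller-Hinton broth with 3% lysed horse blood.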

[4] = tested on: Streptococcus pneumoniae; test: Antimicrobial activity against Streptococcus pneumoniae NMU605; type: functional
In short: (§2)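 Broth microdilution MIC (NCCLS method) in Mueller-Hinton broth with 3% lysed horse blood; clinical isolates NMU605 (serotype 3) and NMUP45 (serotype 4).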

[5] = tested on: Streptococcus pneumoniae; test: Antimicrobial activity against Streptococcus pneumoniae NMU112 infected in po dosed CBA/J mouse assessed as delaying in development of bacteremia […]; type: functional, organism-based
[6] = tested on: Streptococcus pneumoniae; test: Antimicrobial activity against drug-resistant Streptococcus pneumoniae NMU112 infected CBA/J mouse assessed as median survival time at 5 mg/kg, po relative to control; type: functional; in short: as §1
[7] = tested on: Streptococcus pneumoniae; test: Inhibition of pneumococcal surface protein A production in Streptococcus pneumoniae NMU112 lysates at 5 ug/mL after 12 hrs by Western blot relative to control; type: functional, organism-based
In short: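 Strain NMU112 (5 × 10⁷ CFU/ml in THY) cultured 12 h at 37°C with drug. Sonicated whole-cell lysates run on SDS-PAGE and Western blotted; bands measured by densitometry as % of drug-free culture. Two cultures per dose, three experiments (n = 5–6).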

[8] = tested on: Streptococcus pneumoniae; test: Antimicrobial activity against Streptococcus pneumoniae NMUP45; type: functional; in short: as §2

Compound | Activity [1] | MST [2] | MIC [3] | MIC [4] | Activity [5] | MST [6] | Activity [7] | MIC [8]
CC[C@H]1OC(=O)[C@H](C)[C@@H](O[C@H]2C[C@@](C)(OC)[C@@H](O)[C@H](C)O2)[C@H](C)[C@@H](O[C@@H]2O[C@H](C)C[C@H](N(C)C)[C@H]2O)[C@](C)(O)C[C@@H](C)CN(C)[C@H](C)[C@@H](O)[C@]1(C)O [AZITHROMYCIN] | Active | 7.33 days | ≥ 256 µg/mL | 0.125 µg/mL (≈ 0.167 µM) | Active | 5.84 days | Active | –
CC[C@H]1OC(=O)[C@H](C)[C@@H](O[C@H]2C[C@@](C)(OC)[C@@H](O)[C@H](C)O2)[C@H](C)[C@@H](O[C@@H]2O[C@H](C)C[C@H](N(C)C)[C@H]2O)[C@](C)(OC)C[C@@H](C)C(=O)[C@H](C)[C@@H](O)[C@]1(C)O [CLARITHROMYCIN] | Active | 8.45 days | ≥ 256 µg/mL | 0.03 µg/mL (≈ 0.0401 µM) | Active | 6.82 days | Active | 2 µg/mL (≈ 2.67 µM)
